# GSK3beta inhib: inhibitors of human GSK3beta kinase | activity score (negative = inhibition), % at 10 µM | AID 2097 | actives 0.038% (n = 300,000) | GST-GSK3beta kinase, ADP-Glo luminescence, 60 min; hits give low values | P49841;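 active = more than half of replicate wells score below -50%, meaning over 50% inhibition versus plate controls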;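 note: 0% = median DMSO wells and -100% = median GW8510 positive control wells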
#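 Test system: GST-fused GSK3beta enzyme, cell-free | Quantity: 1.6 ng GST-GSK3beta enzyme per well | Reagent: 25 µM ATP with peptide substrate | Schedule: 60 min enzyme reaction, room temperature | Signal: Luminescent ADP-Glo measurement of ADP formed | Read-out basis: Score relative to plate controls | Control set: DMSO and 20 µM GW8510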
# GSK3A inh: human GSK-3 alpha kinase inhibition; ADP-Glo luminescence, 60 min; inhibition, % at 10 µM; actives 0.1% (n = 320,000); AID 2650;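 active = more than half of replicates show inhibition above 20%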;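 note: GST-tagged GSK-3 alpha with peptide substrate and 25 µM ATP; 0% = DMSO neutral wells and 100% = GW8510 positive control wells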
# LANA-H2A inh: blocks KSHV LANA binding to histone H2A/H2B; Q9QR71; cell-free LANA-H2A/H2B peptide, fluorescence polarization; inhibition, % (concentration not given with the values); actives 0.6% (n = 320,000); in the data active = inhibition mostly above about 10%, no sharp cut-off; inactive = mostly below about 6.7%
# H9c2 TAG inh: triacylglycerol accumulation inhibition; H9c2 cells, Nile Red lipid (TAG) fluorescence; cells loaded with 200 µM oleic acid; inhibition, % at 12.5 µM; actives 0.66% (n = 230,000); AID 651582;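 active = pattern-corrected inhibition of lipid staining of at least 50% with the nuclear-stain viability signal not falling by more than 50%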;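 note: 0% = DMSO wells and 100% = triacsin C control wells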
# Lipid droplet: modulators of hepatic lipid droplet formation; AML12 mouse hepatocytes, oleate lipid droplets, BODIPY imaging; AID 1656; inhibition, % at 6.5 µM; actives 0.4% (n = 240,000);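 active = lipid droplet intensity inhibited by at least 50%, with more than 500 cells counted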
#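 System: AML12 hepatocytes (mouse). Probe or stimulus: oleic acid at 100 µM to induce lipid droplet formation. Times: overnight treatment with compound plus oleate. Detection: Image-based BODIPY and DAPI two-channel analysis. Evaluation: percent inhibition of filter-corrected integrated lipid droplet intensity per well.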
# STK33 kinase inh: human STK33 kinase inhibition; Q9BYT3; purified STK33, MBP phosphorylation, ADP-Glo luminescence; inhibition, % at 10 µM; actives 0.073% (n = 320,000);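 active = inhibition at or above 25%, using the most active replicate where run in duplicate; inactive = inhibition below 25%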
# Target sequence (Q9BYT3 whole entry, looked up): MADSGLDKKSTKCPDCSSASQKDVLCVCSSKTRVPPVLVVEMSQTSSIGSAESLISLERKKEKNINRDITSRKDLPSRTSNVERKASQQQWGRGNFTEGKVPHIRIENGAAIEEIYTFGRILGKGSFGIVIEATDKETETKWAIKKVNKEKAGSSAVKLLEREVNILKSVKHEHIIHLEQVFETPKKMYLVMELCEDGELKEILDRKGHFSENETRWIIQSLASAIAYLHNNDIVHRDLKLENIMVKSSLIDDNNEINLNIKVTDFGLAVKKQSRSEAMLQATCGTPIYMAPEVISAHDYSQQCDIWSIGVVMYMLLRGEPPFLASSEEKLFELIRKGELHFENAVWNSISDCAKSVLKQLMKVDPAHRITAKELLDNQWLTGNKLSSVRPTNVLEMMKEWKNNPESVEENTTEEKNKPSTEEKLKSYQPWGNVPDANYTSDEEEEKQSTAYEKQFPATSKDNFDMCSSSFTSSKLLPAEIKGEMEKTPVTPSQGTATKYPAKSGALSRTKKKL
# * = called active by the depositor; / = no result shown; + = active, no number. An excerpt weighted towards active compounds, which were near 1.3% of everything screened.
SMILES,GSK3beta inhib,GSK3A inh,LANA-H2A inh,H9c2 TAG inh,Lipid droplet,STK33 kinase inh
CCOc1cc(/C=N/NC(=O)C2CCCC2)ccc1O,2,1,2,8,1,-1
C#CCN(C[C@@H]1[C@@H](OC(=O)NCc2ccccc2F)[C@@H](OC(=O)NCc2ccccc2F)CN(C(=O)OC(C)C)N1C(=O)OC(C)C)S(=O)(=O)c1ccc(C)cc1,/,/,/,22,/,/
CN(C)CC(C(=O)c1ccccc1)c1ccccc1 (centres undefined),5,-2,-2,65*,-7,1
Cc1ccc(C(=O)NC(=C(Cl)Cl)S(=O)(=O)c2ccccc2)cc1,3,-1,14*,/,-25,0
CCOC(=O)N1CCN(/C=C(\C#N)c2nc3ccccc3s2)CC1,-1,-2,10,-9,/,0
O=C(Cc1coc2ccc3ccccc3c12)NCc1ccccc1,0,-5,3,/,1,0
COc1ccc(-c2csc(NC3=NCCCCC3)n2)cc1,2,0,3,/,12,2
CCN(Cc1ccncc1)Cc1nc(-c2ccc(C(=O)OC)cc2)no1,2,-3,9.6*,-10,2,-1
CCOC(=O)N1CCN(c2cc(NCCC(=O)O)c3c4c(onc24)-c2ccccc2C3=O)CC1,/,5,37*,9,0,5
O=C(CSc1nc2cc(Cl)ccc2s1)N1CCCc2ccccc21,-4,0,-7,/,-6,-2
CN1C/C(=C/c2ccccc2[N+](=O)[O-])C(=O)/C(=C\c2ccccc2[N+](=O)[O-])C1,/,/,/,69*,/,/
COC(=O)[C@@]1(Cc2ccc(F)cc2)[C@H]2c3cc(C(=O)N4CCCC4)n(CCc4ccccn4)c3C[C@H]2CN1C(=O)c1ccccc1,/,-1,18*,/,-14,0
Oc1ccc(/C=N/n2c(-c3ccccc3)n[nH]c2=S)cc1,-2,6,3,/,-3,34*
CC(=O)N1N=C(c2cccs2)CC1c1ccc(C)o1 (centres undefined),2,3,36*,4,-5,-1
O=C(c1ccccn1)N(Cc1ccco1)C1(C(=O)NC2CCCCC2)CCCCC1,0,/,-1,-24,-24,-2
O=C(CC1C(=O)NCCN1Cc1ccccc1C(F)(F)F)NC1CCC1 (centres undefined),1,3,181*,-5,23,-1
COc1cc(/C=N/NC(=O)c2sc(N)c(C#N)c2C)ccc1O,-45,65*,0,/,0,9
c1ccc(CCc2nc(-c3cccnc3)no2)cc1,-5,-3,4,-10,21,-1
Cc1ccccc1-c1cccc(CN2CCN(C)C(CCO)C2)c1 (centres undefined),0,-1,2,0,6,0
COc1ccc(-c2ccc(=O)n(Cc3cccc([N+](=O)[O-])c3)n2)cc1,3,-3,1,-4,52*,-2
CN(C)/C=C/C(=O)c1ccc2noc(-c3ccccc3)c2c1,-1,10,-2,/,-12,45*
Oc1ccccc1-c1nc(NCCN2CCOCC2)c2ccccc2n1,-2,1,-2,16,/,60*
CCCCCCSc1ccc(-c2nc3ccc(Cl)cn3c2NC2CCCCC2)cc1,/,-2,2,13,/,-2
COc1ccccc1N1CCN(C(=O)c2nn(C)c3c2CS(=O)(=O)c2ccccc2-3)CC1,0,4,3,/,-4,1
O=C(COC(=O)c1cccs1)Nc1nc(-c2ccccc2)cs1,1,-3,-3,/,10,-1
O=C(COc1cccc2cccnc12)N/N=C/c1ccc(O)cc1,-40,56*,-2,-1,16,5
COC(=O)Nc1nc2ccc(C(=O)c3cccs3)cc2[nH]1,-3,-2,0,45,/,-2
Cc1ccc(-c2cc(N)nc(-c3ccccc3)c2)cc1,/,-2,31*,/,-3,-1
COc1ccc2c3c(cccc13)C(=O)CC2,-1,4,+,/,0,4
